Activity calls are given as the source filed them. The rule behind the calls is not given here.
Key:
[1] = biological target: T1, D(3) dopamine receptor (Homo sapiens, UniProt P35462); experiment: Displacement of [3H]N-methylspiperone from human D3R receptor expressed in HEK293T cell membrane assessed as inhibition constant incubated for 60 mins by MicroBeta scintillation counting method; format: cell membranes
[2] = biological target: D(2) dopamine receptor (Homo sapiens, UniProt P14416); experiment: Displacement of [3H]N-methylspiperone from human D2L receptor expressed in HEK293T cell membrane assessed as inhibition constant incubated for 60 mins by MicroBeta scintillation counting method; format: cell membranes
D(2) dopamine receptor, sequence (P14416 whole entry): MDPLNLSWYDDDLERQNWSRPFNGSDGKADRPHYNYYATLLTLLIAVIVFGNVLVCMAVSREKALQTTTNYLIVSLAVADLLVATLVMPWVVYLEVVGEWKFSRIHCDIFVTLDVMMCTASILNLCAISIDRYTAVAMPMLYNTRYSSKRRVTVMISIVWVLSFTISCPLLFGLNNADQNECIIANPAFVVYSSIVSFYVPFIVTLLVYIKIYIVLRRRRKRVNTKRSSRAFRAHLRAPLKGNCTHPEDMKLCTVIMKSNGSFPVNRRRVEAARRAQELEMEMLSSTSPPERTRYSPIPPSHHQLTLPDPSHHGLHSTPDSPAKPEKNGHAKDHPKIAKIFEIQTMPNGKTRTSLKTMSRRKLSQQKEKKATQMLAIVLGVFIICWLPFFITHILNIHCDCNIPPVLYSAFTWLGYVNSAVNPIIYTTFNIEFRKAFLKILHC

[3] = biological target: Mu-type opioid receptor (Homo sapiens, UniProt P35372); experiment: Displacement of [3H]-DAMGO from human MOR receptor expressed in HEK293T cell membrane assessed as inhibition constant incubated for 60 mins by MicroBeta scintillation counting method; format: cell membranes
Mu-type opioid receptor (Homo sapiens, UniProt P35372), sequence (P35372 whole entry): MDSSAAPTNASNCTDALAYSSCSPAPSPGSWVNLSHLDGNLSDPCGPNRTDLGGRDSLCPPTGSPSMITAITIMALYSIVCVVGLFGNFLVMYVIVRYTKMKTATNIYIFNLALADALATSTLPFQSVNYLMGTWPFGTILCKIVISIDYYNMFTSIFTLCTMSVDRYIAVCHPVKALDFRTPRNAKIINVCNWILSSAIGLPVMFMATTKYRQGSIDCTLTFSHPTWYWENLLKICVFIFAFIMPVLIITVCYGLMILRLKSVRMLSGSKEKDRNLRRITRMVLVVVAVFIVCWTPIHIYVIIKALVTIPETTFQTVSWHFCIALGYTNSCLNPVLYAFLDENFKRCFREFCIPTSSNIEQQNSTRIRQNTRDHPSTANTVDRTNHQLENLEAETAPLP
Procedure, shortened: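 HEK293 cells stably expressing human MOR, grown in DMEM with 10% FBS and hygromycin B; membranes prepared from confluent cells. Binding buffer 50 mM Tris, 5 mM MgCl2, pH 7.4. Nonspecific binding with 10 μM naloxone. 60 min at RT, then GF/C filtration.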

[4] = biological target: T2, Mu-type opioid receptor (Mus musculus, UniProt P42866); experiment: (§1) Partial agonist activity at Rluc8 fused mouse MOR transfected in HEK293T cells assessed as Nb33 recruitment using coelenterazine as substrate incubated for 40 mins by BRET assay; format: functional, cell-based
T2 sequence (P42866 whole entry, the tested form may be a part): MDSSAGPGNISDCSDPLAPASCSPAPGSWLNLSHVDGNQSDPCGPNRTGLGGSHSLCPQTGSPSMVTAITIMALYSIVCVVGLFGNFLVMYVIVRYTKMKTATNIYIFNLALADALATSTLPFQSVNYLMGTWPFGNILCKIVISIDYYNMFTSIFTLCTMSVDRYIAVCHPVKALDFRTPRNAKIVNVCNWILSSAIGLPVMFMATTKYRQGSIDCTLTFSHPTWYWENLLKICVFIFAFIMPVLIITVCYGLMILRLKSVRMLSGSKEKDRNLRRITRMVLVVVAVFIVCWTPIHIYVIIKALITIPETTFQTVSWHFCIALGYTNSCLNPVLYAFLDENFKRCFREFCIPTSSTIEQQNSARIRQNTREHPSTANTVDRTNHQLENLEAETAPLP
Procedure, shortened: (§2)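 HEK293T cells transiently transfected with BRET sensors (DNA:PEI 1:6), plated into poly-D-lysine plates and assayed 48 h post-transfection. Cells washed and held in D-PBS 30 min at 37 °C. Coelenterazine h 5 μM final; ligands 10 μM to 0.01 nM. At least three independent experiments in duplicate.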

[5] = biological target: T2, Mu-type opioid receptor; experiment: (§3) Partial agonist activity at SNAP-tagged mouse MOR transfected in HEK293T cells coexpressing wild type Galpha-i2, venus-tagged Gbeta-1 (156 to 239 residues), venus-tagged Ggamma2 (1 to 155 residues) and Rluc8 fused masGRK3ct assessed as Galpha-i2 activation using coelenterazine as substrate incubated for 40 mins by BRET based GPA assay; format: functional, cell-based; procedure, shortened: as §2
[6] = biological target: T1, D(3) dopamine receptor; experiment: as §3, with “Antagonist” for “Partial agonist”, “human D3R receptor” for “mouse MOR”, “Galpha-oA,” for “Galpha-i2,”, “Galpha-oA” for “Galpha-i2”, “mins in presence of quinpirole” for “mins”; format: functional, cell-based
[7] = biological target: Mu-type opioid receptor (Mus musculus) (UniProt P42866); experiment: as §3, with “Agonist” for “Partial agonist”, “activation at 10 uM” for “activation”, “assay relative to control” for “assay”; format: functional, cell-based; settings: filed as agonist
Mu-type opioid receptor (Mus musculus), sequence (P42866 whole entry, the tested form may be a part): as above
Procedure, shortened: (§4)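 HEK293T cells transiently transfected with BRET sensors (DNA:PEI 1:6), plated into poly-D-lysine plates and assayed 48 h post-transfection. Cells washed and held in D-PBS 30 min at 37 °C. Coelenterazine h 5 μM final; ligands 10 μM to 0.01 nM. […] At least three independent experiments in duplicate.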

[8] = biological target: Mu-type opioid receptor (Mus musculus) (UniProt P42866); experiment: Agonist activity at Rluc8 fused mouse MOR transfected in HEK293T cells coexpressing wild type GRK2 assessed as arrestin-3 recruitment at 10 uM using coelenterazine as substrate incubated for 40 mins by BRET assay relative to control; format: functional, cell-based; settings: filed as agonist; procedure, shortened: as §4
[9] = biological target: Mu-type opioid receptor (Mus musculus) (UniProt P42866); experiment: Agonist activity at Rluc8 fused mouse MOR transfected in HEK293T cells assessed as Nb33 recruitment at 10 uM using coelenterazine as substrate incubated for 40 mins by BRET assay relative to control; format: functional, cell-based; procedure, shortened: as §4
[10] = biological target: T2, Mu-type opioid receptor; experiment: Agonist activity at Rluc8 fused mouse MOR transfected in HEK293T cells coexpressing wild type GRK2 assessed as arrestin-3 recruitment using coelenterazine as substrate incubated for 40 mins by BRET assay; format: functional, cell-based; procedure, shortened: as §2
[11] = biological target: T2, Mu-type opioid receptor; experiment: Agonist activity at Rluc8 fused mouse MOR transfected in HEK293T cells assessed as Nb33 recruitment using coelenterazine as substrate incubated for 40 mins by BRET assay; format: functional, cell-based; procedure, shortened: as §2
[12] = biological target: T2, Mu-type opioid receptor; experiment: as §3, with “Agonist” for “Partial agonist”; format: functional, cell-based; procedure, shortened: as §2
[13] = biological target: Mu-type opioid receptor (Mus musculus) (UniProt P42866); experiment: Partial agonist activity at Rluc8 fused mouse MOR transfected in HEK293T cells assessed as Nb33 recruitment at 10 uM using coelenterazine as substrate incubated for 40 mins by BRET assay relative to control; format: functional, cell-based; procedure, shortened: as §2
[14] = biological target: Mu-type opioid receptor (Mus musculus) (UniProt P42866); experiment: as §3, with “activation at 10 uM” for “activation”, “assay relative to control” for “assay”; format: functional, cell-based; settings: filed as partial agonist; procedure, shortened: as §2
[15] = biological target: Mu-type opioid receptor (Mus musculus) (UniProt P42866); experiment: (§5) Partial agonist activity at Rluc8 fused mouse MOR transfected in HEK293T cells coexpressing wild type GRK2 assessed as arrestin-3 recruitment using coelenterazine as substrate incubated for 40 mins by BRET assay; format: functional, cell-based; procedure, shortened: as §2
[16] = biological target: Mu-type opioid receptor (Mus musculus) (UniProt P42866); experiment: Partial agonist activity at Rluc8 fused mouse MOR transfected in HEK293T cells coexpressing wild type GRK2 assessed as arrestin-3 recruitment at 10 uM using coelenterazine as substrate incubated for 40 mins by BRET assay relative to control; format: functional, cell-based; procedure, shortened: as §4
[17] = biological target: T1, D(3) dopamine receptor; experiment: as §3, with “human D3R receptor” for “mouse MOR”, “Galpha-oA,” for “Galpha-i2,”, “Galpha-oA” for “Galpha-i2”; format: functional, cell-based
[18] = biological target: T2, Mu-type opioid receptor; experiment: as §5; format: functional, cell-based; procedure, shortened: as §2
[19] = biological target: Mu-type opioid receptor (Mus musculus) (UniProt P42866); experiment: as §1; format: functional, cell-based; procedure, shortened: as §2

T1 sequence (P35462 whole entry): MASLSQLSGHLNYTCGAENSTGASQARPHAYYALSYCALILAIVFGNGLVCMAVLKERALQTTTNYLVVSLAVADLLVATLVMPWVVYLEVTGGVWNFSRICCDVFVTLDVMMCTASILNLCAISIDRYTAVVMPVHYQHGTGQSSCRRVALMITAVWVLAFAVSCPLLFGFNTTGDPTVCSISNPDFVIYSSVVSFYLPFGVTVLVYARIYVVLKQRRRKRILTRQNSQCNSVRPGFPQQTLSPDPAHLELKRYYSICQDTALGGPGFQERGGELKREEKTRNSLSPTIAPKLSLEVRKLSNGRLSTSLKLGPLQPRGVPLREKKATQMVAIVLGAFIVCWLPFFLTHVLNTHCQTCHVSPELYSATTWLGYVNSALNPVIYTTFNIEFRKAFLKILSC

Fc1cncc(CNCC[C@@]2(c3ccccn3)CCOC3(CCCC3)C2)c1
Ki [1]: 85100 nM | Ki [2]: > 100000 nM | Ki [3]: 54.7 nM

CN(C)C(=O)C(CCN1C[C@H](F)C[C@H]1C(=O)NCCCCN1CCN(c2cccc(C(F)(F)F)n2)CC1)(c1ccccc1)c1ccccc1
EC50 [4]: 5750 nM | Ki [3]: 192 nM | EC50 [5]: 1160 nM

CCCN(CCC(C(=O)N(C)C)(c1ccccc1)c1ccccc1)[C@@H]1C[C@H]1c1ccc(Cl)cc1 (relative stereo)
Ki [3]: 31.2 nM

CN(C)C(=O)C(CCN1C[C@H](F)C[C@H]1C(=O)NCCCCN1CCN(c2cccc(Cl)c2Cl)CC1)(c1ccccc1)c1ccccc1
Ki [3]: 787 nM

CCC1(CC)CC(OCCCNCc2cccc(C(F)(F)F)n2)(c2ccccn2)CCO1 (stereo not given)
Ki [1]: 2700 nM | Ki [3]: 2520 nM

Clc1ccc([C@@H]2C[C@H]2NCCC2(c3ccccn3)CCOC3(CCCC3)C2)cc1 (relative stereo)
Ki [1]: 361 nM | EC50 [6]: 271 nM | IC50 [6]: 269 nM | Emax [7]: 97.6% | Emax [8]: 51.3% | Ki [2]: 5520 nM | Emax [9]: 24.9% | EC50 [10]: 261 nM | EC50 [11]: 406 nM | Ki [3]: 85.2 nM | EC50 ([12]; read-out: EC50): 73.4 nM | EC50 ([12]; read-out: pEC50 (converted)): 72.4 nM

CN(C)C(=O)C(CCN[C@@H]1C[C@H]1c1ccc(F)cc1)(c1ccccc1)c1ccccc1 (relative stereo)
Ki [3]: 47 nM

Clc1cccc(N2CCN(CCC3(c4ccccn4)CCOCC3)CC2)c1Cl
EC50 [10]: 6480 nM | EC50 [11]: 1590 nM | Ki [3]: 691 nM | EC50 ([12]; read-out: EC50): 848 nM

CC1CCC(CN2CCN(c3cccc(Cl)c3Cl)CC2)CN1CCC(C(=O)N(C)C)(c1ccccc1)c1ccccc1 (stereo not given)
Ki [1]: 309 nM | Ki [2]: 146 nM | Ki [3]: 867 nM

CN(C)C(=O)C(CCN1C[C@H](O)C[C@H]1CN1CCN(c2cccc(Cl)c2Cl)CC1)(c1ccccc1)c1ccccc1
Emax [13]: 12.7% | Ki [1]: 247 nM | Activity [6]: inactive | Emax [14]: 73.6% | Ki [2]: 1180 nM | EC50 [4]: 3330 nM | Activity [15]: inactive | Activity [16]: inactive | Ki [3]: 529 nM | EC50 [5]: 3450 nM

FC(F)(F)c1cccc(N2CCN(CCCOC3(c4ccccn4)CCOC4(CCCC4)C3)CC2)n1 (stereo not given)
Ki [1]: 286 nM | Ki [2]: 1310 nM | Ki [3]: 1640 nM

CCc1cc(Cl)c(OC)c(N2CCN(Cc3cn(CCC(C(=O)N(C)C)(c4ccccc4)c4ccccc4)nn3)CC2)c1
Ki [3]: 2380 nM

CCC1(CC)CC(OCCCN2CCN(c3cccc(Cl)c3Cl)CC2)(c2ccccn2)CCO1 (stereo not given)
Ki [1]: 21.7 nM | Ki [2]: 122 nM | Ki [3]: 2270 nM

CN(C)C(=O)C(CCN1CCC(CCN2CCN(c3cccc(Cl)c3Cl)CC2)C1)(c1ccccc1)c1ccccc1 (stereo not given)
Emax [13]: 14.6% | Ki [1]: 20.2 nM | EC50 [17]: 41.7 nM | Emax [14]: 85.4% | Ki [2]: 117 nM | EC50 [4]: 658 nM | EC50 [18]: 470 nM | Emax [16]: 10.5% | Ki [3]: 23.5 nM | EC50 [5]: 158 nM

CN(C)C(=O)C(CCN1C[C@H](O)C[C@H]1C(=O)NCCCCN1CCN(c2cccc(C(F)(F)F)n2)CC1)(c1ccccc1)c1ccccc1
Ki [3]: 791 nM | EC50 [5]: 470 nM

CCc1cc(Cl)c(OC)c(N2CCN(C[C@@H]3C[C@@H](O)CN3CCC(C(=O)N(C)C)(c3ccccc3)c3ccccc3)CC2)c1
Emax [13]: inactive | Ki [1]: 111 nM | IC50 [6]: 2950 nM | EC50 ([6]; hek293t): 2960 nM | EC50 [17]: 25.4 nM | Emax [14]: 86.1% | Ki [2]: 870 nM | Activity [19]: inactive | Activity [15]: inactive | Activity [16]: inactive | Ki [3]: 377 nM | EC50 [5]: 3310 nM

CN(C)C(=O)C(CCN1C[C@H](O)C[C@H]1CN1CCN(c2cccc(C(F)(F)F)n2)CC1)(c1ccccc1)c1ccccc1
Ki [1]: 2700 nM | Ki [2]: 4660 nM | Ki [3]: 782 nM

FC(F)(F)c1cccc(N2CCN(CCC3(c4ccccn4)CCOCC3)CC2)n1
Ki [3]: 1670 nM

Reference: ChEMBL document CHEMBL5360615, “Pharmacological and Physicochemical Properties Optimization for Dual-Target Dopamine D3 (D3R) and μ-Opioid (MOR) Receptor Ligands as Potentially Safer Analgesics” (J Med Chem, 2023)
